Screens from PubChem.
AF4-AF9 inh: inhibitors of AF4 peptide binding to AF9, primary screen, biochemical, AlphaScreen, biotin-AF4 peptide, FLAG-AF9, single point. Protein AF-9 (Homo sapiens), P42568. inhibition, % at 10 µM. 350,000 tested, 0.47% active. AID 651704, 2012;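 active means every replicate reaching a set inhibition limit, whatever the replicate mean, cut at about 25% in these data; inconclusive means mean inhibition reaches that limit but some replicates miss it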;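 further: 0% = plate neutral control median and 100% = total signal loss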
Target sequence (P42568 whole entry, looked up): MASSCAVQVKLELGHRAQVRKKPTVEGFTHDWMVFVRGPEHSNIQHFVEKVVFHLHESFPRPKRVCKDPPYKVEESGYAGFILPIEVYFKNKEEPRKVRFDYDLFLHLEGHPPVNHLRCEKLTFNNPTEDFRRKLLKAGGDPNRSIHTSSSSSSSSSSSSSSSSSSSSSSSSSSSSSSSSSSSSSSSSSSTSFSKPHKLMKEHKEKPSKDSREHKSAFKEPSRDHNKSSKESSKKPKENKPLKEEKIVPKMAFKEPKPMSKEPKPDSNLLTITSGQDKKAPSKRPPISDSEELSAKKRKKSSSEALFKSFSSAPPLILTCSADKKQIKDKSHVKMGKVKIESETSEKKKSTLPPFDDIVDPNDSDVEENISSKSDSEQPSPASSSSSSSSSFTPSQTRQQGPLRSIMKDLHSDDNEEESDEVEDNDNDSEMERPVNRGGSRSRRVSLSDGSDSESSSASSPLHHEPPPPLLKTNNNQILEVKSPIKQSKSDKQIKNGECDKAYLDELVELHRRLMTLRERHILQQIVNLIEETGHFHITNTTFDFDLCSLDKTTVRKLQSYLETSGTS
N-glyco inh: increase of ERlucT glycosylation luciferase signal, primary screen, N-linked glycosylation inhibitor project, D54 ERlucT cells, luminescence, set 2. D54 ERlucT glycosylation luciferase reporter, 24 h; percent of 100 nM tunicamycin response. reporter increase, % at 12.5 µM. 360,000 tested, 0.23% active;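 active means mean luciferase reporter signal, scaled so untreated is 0 and the glycosylation-blocking control 100, at or above a set limit in every replicate; inconclusive means mean reaches the limit but not every replicate does; inactive means mean below the limit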;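 further: luciferase carries N-glycosylation sites so blocking glycosylation raises the light; 0% = median of neutral control wells and 100% = median of 100 nM tunicamycin wells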
EWS-Fli inh: EWS/Fli-driven NR0B1 reporter inhibitors, primary screen, A673 cells, NR0B1 luciferase, luminescence, MLPCN library; inhibition, % at 12.6 µM; 350,000 tested, 0.67% active; AID 651661, 2012; viability-normalised;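 active means mean inhibition of at least 50% after viability correction, with every replicate also passing that limit; inconclusive means mean reaches 50% but only one of two replicates passes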;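 further: firefly luciferase signal divided by Alamar Blue viability fluorescence both relative to DMSO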
FN deposit inh: inhibitors of fibronectin matrix deposition, primary screen, AH1F cells, Alexa488-fibronectin fluorescence, plate reader. AH1F fibroblasts, overnight. inhibition, % at 12.6 µM. 350,000 tested, 0.086% active. AID 743247, 2014;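 active means mean inhibition across replicates of 30% or more, regardless of how many single replicates reach that level; inconclusive means mean under 30% yet at least half of replicates reach 30%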;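 further: positive control wells lacked labelled fibronectin entirely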
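Material – AH1F fibroblast monolayer, labelled fibronectin deposition · Reagent – labelled fibronectin 24 nM · Timing – 1 h adhesion, overnight exposure · Measured by – fluorescence at 485 nm excitation, 525 nm emission · Read-out – inhibition of fibronectin deposition signal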
PAX8 reporter: inhibitors of PAX8-driven TPO luciferase reporter, primary screen, RMG-I cells, single concentration; SteadyGlo, 24 h; inhibition, % at 12.6 µM; 360,000 tested, 1.2% active; AID 652154, 2013;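 active means mean replicate inhibition at least 60% with every replicate also reaching 60%; inconclusive means only one of the two criteria is met; inactive means mean below 60% and not all replicates reaching 60%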;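 further: luciferase light reporting Pax8 driven TPO promoter activity; plate controls were median of neutral control wells for no effect and mitoxantrone controls for full effect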
HIV Env fusion: inhibitors of HIV-1 Env-driven cell-cell fusion, primary screen, HeLa-JRFL effector, CEM21 target cells, luciferase; 360,000 tested, 1.1% active; AID 651610, 2012; inhibition, % at 12.3 µM;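 active means mean replicate inhibition score of at least 50 and every replicate individually at or above 50; inconclusive means only one of the two criteria met; inactive means mean below 50 and not all replicates reaching 50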;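 further: 0% = plate neutral controls and 100% = maraviroc near 300 nM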
* marks the source's active call; other numbers are inactive results; u = inconclusive; x = no result shown; ! = a repeat was not active; [ ] = remark or other dose. A selection: hits, their analogues and other compounds. The true share with any hit is near 2.5%.

SMILES	AF4-AF9 inh	N-glyco inh	EWS-Fli inh	FN deposit inh	PAX8 reporter	HIV Env fusion
C[C@H](CO)N1C[C@H](C)[C@@H](CN(C)S(=O)(=O)c2ccc(F)cc2)Oc2ccc(NC(=O)Nc3ccc(C(F)(F)F)cc3)cc2C1=O	-3.4	-7.1	6.2	16.5	74.6*!	0.3
Cc1ccc(S(=O)(=O)Nc2ccc3c(c2)C(=O)N([C@@H](C)CO)C[C@@H](C)[C@@H](CN(C)S(=O)(=O)c2ccc(Cl)cc2)OCCCC[C@@H](C)O3)cc1	x	x	9.5	-4.1	82.6*	14.3[16.7 µM]
Brc1ccc(N=Nc2ccc3ccccc3n2)cc1	3.6	-19.1	77.4*	-0.3	78.5*	28.9
Cc1ccccc1N=CC=C1OC(C)(C)C(C)(C)O1	6.7	5.8	-0.7	-3.5	79.1*	x
C(#Cc1ccccc1)C[N+]1(CC#Cc2cccc3ccccc23)CCCC1	8.9	2.1	8.2	-0.9	63.4*	33.2
COc1ccc(-c2cn3c(C)c(C(=O)Nc4cccc(NC(C)=O)c4)sc3n2)cc1	x	0.7	x	x	x	70.6*
C=CCCC(=O)Nc1nc(C)c(-c2csc(Nc3cc(OC)ccc3OC)n2)s1	x	11.9	58.2*	-3.9	56.5	-177.9
O=C(c1cccc(Cl)c1)C1CCCN(C(=O)c2ccc3c(c2)OCO3)C1 (stereo not given)	31.0*	1.2	x	-5.1	8.5	8.1
COc1ccc2c3c(n(C)c2c1)[C@@H](CO)N(Cc1ccccc1)CC31CN(S(=O)(=O)c2ccc(C)cc2)C1	x	x	x	9.6	x	x
Cc1c(CCOC(=O)CC23CC4CC(CC(C4)C2)C3)sc[n+]1CC(=O)c1ccccc1	16.3	-2.6	18.9	-8.1	7.7	u
CC(CCN1CCC(CN2C(=S)NCC2Cc2ccccc2)CC1)c1ccccc1 (stereo not given)	8.0	-0.3	9.5	0.0	15.7	66.3*
CCCOc1ccc(/C=N/NC(=O)CSCc2ccc([N+](=O)[O-])cc2)cc1OCC	-3.6	-4.3	-9.2	-0.2	83.5*	x
CN(C)C(=O)C[C@H]1CC[C@H](NC(=O)C2CCOCC2)[C@H](CO)O1	1.1	x	-2.5	-2.2	1.8	-6.5[16.7 µM]
COc1cccc(NC(=O)N[C@@H]2CC[C@H](CC(=O)N3CCOCC3)O[C@H]2CO)c1	0.1	x	1.4	x	-13.9	u
CSc1nc(-c2ccc(C)cc2)nc(C(Cl)Cl)n1	x	-2.0	x	x	x	x
C[C@@H]1CN([C@H](C)CO)C(=O)c2cc(NS(=O)(=O)c3ccc(Cl)cc3)ccc2O[C@@H](C)CCCCO[C@@H]1CN(C)S(=O)(=O)c1ccc(F)cc1	-1.2	x	-1.1	-3.1	23.1	-38.3[16.7 µM]
CCCNC(=O)C[C@@H]1CC[C@@H]2[C@H](COC[C@H](O)CN2C(=O)Nc2ccccc2OC)O1	-10.2	x	0.1	-10.4	-2.1	x
Cc1ccn2c(Nc3ccccc3)c(-c3ccccn3)nc2c1	-21.0	-4.9	51.9*	10.3	18.4	66.1*
CC(C)(C)OC(=O)NCCCC[C@H](NC(=O)c1[nH]cnc1C(=O)N[C@@H](Cc1ccccc1)C(=O)OC(C)(C)C)C(=O)OC(C)(C)C	0.5	-5.8	34.8	10.9	104.1*	47.4
Cc1ccc2c(c1)c1ccc3c(c1n2C)C(=O)C=CC3=O	-0.8	30.6*	39.9	-6.2	1.6	-239.2
CN1C(=O)c2cc(NS(=O)(=O)c3ccc(Cl)cc3)ccc2OC[C@H]2O[C@@H](CC(=O)N3CCc4ccccc4C3)CC[C@@H]21	0.8	x	19.1	x	74.3*	6.1[16.7 µM]
O=C(C[C@H]1C[C@@H]2c3cc(NC(=O)Nc4ccccc4)ccc3O[C@@H]2[C@@H](CO)O1)NCc1ccccc1	2.1	x	-7.3	-13.6	5.3	-16.2[16.7 µM]
C[C@H]1CN([C@@H](C)CO)C(=O)c2cc(Br)cnc2O[C@@H]1CN(C)C(=O)NC1CCCC1	-4.9	x	0.4	-2.8	x	9.2[16.7 µM]
CCCCNC(=O)/C(=C/c1ccccc1)NC(C)=O	-2.9	1.0	-4.8	-8.4	138.8*	-3.3
C[C@@H]1CN([C@H](C)CO)C(=O)Cc2cc(NC(=O)c3ccncc3)ccc2O[C@@H]1CN(C)S(=O)(=O)c1ccccc1	-2.4	x	-1.5	2.7	-8.6	x
SMILES	AF4-AF9 inh	N-glyco inh	EWS-Fli inh	FN deposit inh	PAX8 reporter	HIV Env fusion
CCn1c2ccccc2c2cc(NC(=O)CSc3nnc(-c4cccc(OC)c4)n3N)ccc21	x	3.6	x	x	x	135.4*
COc1ccc(CN(C)C[C@H]2OCCCC[C@H](C)Oc3ccc(NS(=O)(=O)c4ccccc4)cc3C(=O)N([C@@H](C)CO)C[C@H]2C)cc1	5.4	x	1.8	2.4	-0.3	-3.8[16.7 µM]
Cc1ccc(C(C(=O)NC2CCCC2)N(Cc2ccc(F)cc2)C(=O)c2csnn2)o1 (stereo not given)	x	-1.8	x	4.2	9.9	41.9
C[C@@H]1CN([C@H](C)CO)S(=O)(=O)c2ccc(C#CC(C)(C)O)cc2O[C@H]1CN(C)Cc1ccncc1	2.5	x	6.4	3.0	x	-3.2[16.7 µM]
CO[C@@H]1CN(C)C(=O)c2cc(NC(C)=O)ccc2OC[C@@H](C)N(Cc2ccc(F)cc2)C[C@H]1C	0.5	x	3.9	9.6	x	x
COc1ccc(S(=O)(=O)N(C)C[C@@H]2Oc3ccc(NC(=O)Cn4cnnn4)cc3C(=O)N([C@H](C)CO)C[C@@H]2C)cc1	-1.4	x	1.1	-2.9	x	-6.4[16.7 µM]
Cc1ccc(-c2nn3c(C)nnc3c3ccccc23)cc1S(=O)(=O)N(C)CCO	x	26.7*	x	x	x	x
CNc1c2cccc(C)c2nc2c(C(=O)NCCN(C)C)cccc12	-4.6	-19.4	58.3*	1.6	35.6	x
CCCNC(=O)N1CC(=O)N2[C@@H](CO)[C@H](c3ccc(-c4cccc(C)c4)cc3)[C@@H]2C1	-15.1	x	4.5	x	-0.8	x
COC(=O)[C@]12C[C@H](CC(=O)NCc3ccc(OC)c(OC)c3)C(=O)N(CCC3=CCCCC3)C1=C[C@H](C(C)(C)C)O[C@@H]2C	4.5	x	8.3	-0.2	29.9	82.3*
C[C@H]1CN([C@@H](C)CO)C(=O)c2cc(-c3cncnc3)cnc2O[C@H]1CN(C)Cc1ccc(Oc2ccccc2)cc1	5.2	x	3.2	x	-6.3	-4.1[16.7 µM]
O=C(C[C@H]1CC[C@H]2[C@@H](COC[C@H](O)CN2Cc2ccc(Oc3ccccc3)cc2)O1)Nc1nccs1	8.2	x	18.8	-11.2	23.3	31.9[16.7 µM]
CCc1ccccc1N(C(=O)CNC(=O)c1ccco1)C(C(=O)NC1CCCC1)c1cccnc1 (stereo not given)	-0.4	1.7	-4.6	3.8	-11.4	-3.3
